Results from different studies.
Protocols differ between the studies behind these lines.
Cell line: PC-3
Observed: cell growth or viability

Structure (SMILES) | assay | setting | inhibition
O=C(Nc1cccc(-c2ccco2)c1)C1CCCN(C(=O)c2cc(C(F)(F)F)cc(C(F)(F)F)c2)C1 (stereo not drawn) | WST-1 | 100 µM | 0%
O=C(CN1C(=O)/C(=C/c2cccc(F)c2)SC1=S)Nc1ccccc1 | MTT | 10 µM | 18.9%
COC(=O)c1cccc(NC(=O)C2CCCN(C(=O)c3cc(C(F)(F)F)cc(C(F)(F)F)c3)C2)c1 (stereo not drawn) | WST-1 | 100 µM | 0%
COc1ccc(C(=O)/C=C/c2ccccc2Br)cc1S(N)(=O)=O | SRB | 10 µM | 79%
O=C(CN1C(=O)/C(=C/c2ccncc2)SC1=S)Nc1ccccc1 | MTT | 10 µM | 5.33%
COc1ccc(C(=O)/C=C/c2cccc(Cl)c2)cc1S(N)(=O)=O | SRB | 10 µM | 68%
COc1ccc(/C=C2\SC(=S)N(CC(=O)Nc3ccccc3)C2=O)cc1 | MTT | 10 µM | 25%
O=C(Nc1cccc(Cc2ccccc2)c1)C1CCCN(C(=O)c2cccc(-c3ccco3)c2)C1 (stereo not drawn) | WST-1 | 100 µM | 0%
O=C(CN1C(=O)/C(=C/c2ccc([N+](=O)[O-])cc2)SC1=S)Nc1ccccc1 | MTT | 10 µM | 16.6%
Cn1cnnc1-c1cccc(NC(=O)C2CCCN(C(=O)c3cc(C(F)(F)F)cc(C(F)(F)F)c3)C2)c1 (stereo not drawn) | WST-1 | 100 µM | 0%
COc1ccc(C(=O)/C=C/c2cccc(Br)c2)cc1S(N)(=O)=O | SRB | 10 µM | 135%
COc1cccc(NC(=O)CN2C(=O)/C(=C/c3cccs3)SC2=S)c1 | MTT | 10 µM | 7.28%
COc1ccc(C(=O)/C=C/c2cccc(Cl)c2Cl)cc1S(N)(=O)=O | SRB | 10 µM | 95%
O=C1Nc2ccccc2C1=NNc1nnc2n1N=C(c1ccccc1)CS2 | SRB | 10 µM | 20%
COc1cc(CNC(=O)CCCC/C=C/C(C)C)ccc1O | SRB | 10 µM | 19%
